Experimental data: ChEMBL document CHEMBL4513216, “Probing the Open Global Health Chemical Diversity Library for Multistage-Active Starting Points for Next-Generation Antimalarials” (ACS Infect Dis, 2020)

Assay: Toxicity liver stage against HepG2, at 10uM
Format: cell-based
Design: test concentration 10 uM, cell line HepG2-A16-CD81EGFP
Details: human, HepG2-A16-CD81EGFP cells; read-out: INHIBITION
Method in brief: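 Uninfected HepG2-A16-CD81EGFP cells, 3 × 10^3 per well, 1536-well, plated on prespotted compound at 10 μM final, parasite-free screening media added to match infected plates; puromycin 10 μM positive, DMSO 0.5% negative; run in parallel with 48 h PbLuc assay at 37 °C, 5% CO2; viability by CellTiter-Glo luminescence, normalized to controls.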

Compared with `FC(F)(F)c1ccc(CNC[C@H]2COCc3nc4cccnc4n32)cc1`, `O=C(NCc1cccc(C(F)(F)F)c1)C(c1cccnc1)N1CCCC1` (stereo not drawn) is lower in cytotoxicity at 10 µM: 8.04% for the first, 6.63% for the second.

Going from `COc1ccccc1-c1nnc([C@H]2CCN(C(C)=O)C2)o1` to `CC(=O)N1CCC(c2nccnc2Oc2ccccc2)CC1`, the cytotoxicity at 10 µM falls from 4.71% to 3.7%.

Going from `O=C(Cc1noc(C(=O)NCC2CC2)n1)Nc1cccc(C(F)(F)F)c1` to `N#Cc1ncn(CCC(=O)Nc2cccc(Cl)c2)n1`, the cytotoxicity at 10 µM falls from 8.13% to -152%.

Compared with `COCCn1cnc2ccc(NC(=O)C(C)C)cc2c1=O`, `CC[C@H](N)C(=O)Nc1nn(CC(F)(F)F)c2cc(OC(C)C)ccc12` is higher in cytotoxicity at 10 µM: -9.46% for the first, -2.8% for the second.

First: Cc1ccoc1C(=O)N1CCCc2c(c(=O)n(C)n2C)C1
Second: COCc1nn(C)c2c1CN(C(=O)c1ccno1)CC2
The cytotoxicity at 10 µM of the first is lower: 11.7% for the first, 12.7% for the second.

Going from `COCc1nnn2c1CN(C(=O)c1c[nH]cn1)CCC2` to `CCc1nc(CN2CCCN(C(=O)c3cc(C)on3)CC2)cs1`, the cytotoxicity at 10 µM falls from 2.02% to -7.81%.

First: O=C([C@@H]1CC[C@@H]2[C@@H](CCN2c2ncccn2)O1)N1CCCO1
Second: O=C([C@H]1CCCO1)N1CC[C@H](O)[C@@H]1Cc1cccnc1
The cytotoxicity at 10 µM of the first is higher: 8.79% for the first, -105% for the second.

Compared with `CCn1ncc2c1C(COC)CN(Cc1ccco1)C2` (stereo not drawn), `CN(C)C(=O)COCC1CN(Cc2ccco2)Cc2ncn(C)c21` (stereo not drawn) is lower in cytotoxicity at 10 µM: 7.1% for the first, -7.86% for the second.

Going from `Cc1nnc2ccc(N3CCC(C(=O)Nc4nccs4)CC3)nn12` to `CCN(C)c1ncnc2c1CCN(c1ccc(C)nn1)CC2`, the cytotoxicity at 10 µM falls from 3.89% to -94.7%.

First: NCCc1c(-c2ccc(F)cc2)[nH][nH]c1=O
Second: CN(C)CCN(Cc1ccc(F)cc1)C(=O)c1ccn(C)c(=O)c1
The cytotoxicity at 10 µM of the first is higher: -1.3% for the first, -4.62% for the second.

Going from `COc1ccccc1-n1c(O)cc(C)c(C#N)c1=O` to `CC(c1ccc2c(c1)OCO2)n1cc2nc(N(C)C)[nH]cc-2c1=O` (stereo not drawn), the cytotoxicity at 10 µM falls from 2.74% to -2.72%.

Compared with `CN1[C@@H](C(=O)NCC2CC2)C[C@@H]2CN(Cc3ccco3)C[C@@H]21`, `O=C(CN1CCCC(Cn2cncn2)C1)NCc1ccco1` (stereo not drawn) is lower in cytotoxicity at 10 µM: 4.68% for the first, -0.587% for the second.

Compared with `CCOc1ccc(NC(C)=O)cc1S(=O)(=O)Nc1nccs1`, `Cc1cc(NC(=O)C(C)Nc2cccc(COCc3ccco3)c2)on1` (stereo not drawn) is higher in cytotoxicity at 10 µM: -8.2% for the first, -2.41% for the second.

Compared with `Cc1ocnc1C(=O)N(C)[C@@H]1CCC[C@@H](N2CCCC2)[C@@H]1O`, `c1cc2c(cc1CN1C[C@@H]3COC[C@@H](N4CCCC4)[C@@H]3C1)OCO2` is higher in cytotoxicity at 10 µM: -3.7% for the first, 4.62% for the second.

First: Cc1cc(N(C)C)nc(C2COCCN2Cc2csc(C)n2)n1 (stereo not drawn)
Second: COc1c(C2CCCN2Cc2c(C)noc2C)c(C)nn1C (stereo not drawn)
The cytotoxicity at 10 µM of the first is lower: 1.75% for the first, 5.73% for the second.

Compared with `Cc1cc(C(=O)NCc2ccc(-c3n[nH]cc3C(=O)N(C)C)cc2)on1`, `CNc1ncc(CN(C)C(=O)c2c[nH]nc2-c2cccc(F)c2)cn1` is lower in cytotoxicity at 10 µM: 4.29% for the first, -4.69% for the second.

First: c1ccc(CCN2CCCC(c3ccnc4nccn34)C2)cc1 (stereo not drawn)
Second: c1ccc(CCN2CCOC(Cn3cccn3)C2)nc1 (stereo not drawn)
The cytotoxicity at 10 µM of the first is higher: 4.22% for the first, -4.48% for the second.

First: Cc1cc(-c2cnc(NC3CC3)nc2-c2ccc(C)o2)on1
Second: CSCCNC(=O)c1coc(COc2ccc3sc(C)nc3c2)n1
The cytotoxicity at 10 µM of the first is higher: 2.26% for the first, -1.51% for the second.

Compared with `Cc1noc(C)c1CNCC1CNc2ccnn2C1` (stereo not drawn), `O=C(CCC1CCCO1)NCc1ccnc(-n2cccn2)c1` (stereo not drawn) is lower in cytotoxicity at 10 µM: -2.72% for the first, -14.6% for the second.

First: Cc1csc(CCNc2ccc(C#N)cc2F)n1
Second: CC(C)(C)C(=O)NS(=O)(=O)c1ccc(C#N)cc1C(F)(F)F
The cytotoxicity at 10 µM of the first is higher: 2.17% for the first, -7.52% for the second.

Compared with `CN(C)c1ccccc1CN1CCCCC1CNS(C)(=O)=O` (stereo not drawn), `CN(C)S(=O)(=O)N1CC[C@]2(C[C@@H](OCc3ccccn3)CO2)C1` is higher in cytotoxicity at 10 µM: 0.212% for the first, 10.1% for the second.

Compared with `COc1ccc(COCC(=O)N2CCC(c3nncn3C)CC2)cc1`, `Cn1cnnc1C1CCN(C(=O)COCc2ccccc2Cl)CC1` is lower in cytotoxicity at 10 µM: 4.9% for the first, -6.07% for the second.

First: CC(C)C1CN(C(=O)c2ccc3nccnc3c2)CCS1 (stereo not drawn)
Second: Cc1ccc(C(=O)N2CCN3C[C@H](Oc4cccnc4)C[C@H]3C2)cn1
The cytotoxicity at 10 µM of the first is higher: 5.02% for the first, 4.66% for the second.

Going from `COc1cc2c(cc1OC)S(=O)(=O)N(Cc1cc(C)on1)C2=O` to `COc1cc(CN(C)Cc2ccncc2)c(SC)cc1OC`, the cytotoxicity at 10 µM falls from 11.3% to 5.54%.

Going from `CCc1n[nH]c(=O)c(C(=O)N2CCSCC2)c1CC` to `CCc1nnc2n1CCN(Cc1ccc(C(=O)N3CCCC3)cc1)C2`, the cytotoxicity at 10 µM falls from 19.5% to -3.29%.

Going from `O=C1CCc2cc(S(=O)(=O)NC(=O)c3ccc4c(c3)OCO4)ccc2N1` to `CC(C)C(=O)NS(=O)(=O)c1ccc2c(c1)N(C)CCC2`, the cytotoxicity at 10 µM rises from -17.8% to -0.447%.

Going from `N#Cc1ccccc1CNC(C(=O)N1CCOCC1)c1ccccc1` (stereo not drawn) to `CN1C(=O)C2(CCN(C(=O)c3ccccc3)CC2)c2cc(F)ccc21`, the cytotoxicity at 10 µM falls from 11% to -106%.

Going from `CN(C(=O)Nc1nncs1)C1CCN(c2ccccc2Cl)C1=O` (stereo not drawn) to `O=C(CCc1cccs1)N1CCC(Nc2cccnn2)CC1`, the cytotoxicity at 10 µM falls from -7.04% to -10.5%.

Compared with `CCS(=O)(=O)CCNC(=O)NC(C)c1cc(C)sc1C` (stereo not drawn), `Cc1cc(C(=O)N2CC[C@H]3[C@H]2CCN3S(C)(=O)=O)c(C)o1` is lower in cytotoxicity at 10 µM: -3.4% for the first, -83.1% for the second.

Compared with `c1ccn2c(C3CCCN3Cc3nc(C4CC4)no3)nnc2c1` (stereo not drawn), `Cn1ccnc1CN1CCC(c2nc3ccccc3n2C)CC1` is higher in cytotoxicity at 10 µM: -2.59% for the first, 1.42% for the second.

First: Cc1nccn1-c1ccc(CNC(=O)c2ccc([S+](C)[O-])cc2)cn1 (stereo not drawn)
Second: Cc1ccnc(N2Cc3cnn(Cc4ccc(F)cc4)c3C2)n1
The cytotoxicity at 10 µM of the first is lower: -18.1% for the first, 3.59% for the second.

Compared with `CC(C)N1CCC(N(C)c2ccnc(N(C)C)n2)CC1`, `CC(C)N1CCn2c(COCC3CCOCC3)cnc2C1C` (stereo not drawn) is higher in cytotoxicity at 10 µM: -3.3% for the first, 8.22% for the second.

First: Cc1nonc1C(=O)N1CCc2c(ncn2CCc2ccccc2)C1
Second: CCNc1cc2c(nn1)CCN(C(=O)c1ccoc1)C2
The cytotoxicity at 10 µM of the first is higher: -0.207% for the first, -6.9% for the second.

Compared with `CC(=O)N1CCC2(CC1)c1ncc(-c3ccc(F)cc3)n1CCN2C`, `OCCn1cc(CN2CCN(CCOc3ccc(F)cc3)CC2)cn1` is higher in cytotoxicity at 10 µM: -101% for the first, -11.1% for the second.

Going from `Cn1cc(C2COC3(CCN(C(=O)c4cnccn4)CC3)C2)cn1` (stereo not drawn) to `CN1CCN(C2COC3(CCN(c4ccc(C#N)cc4)CC3)C2)CC1` (stereo not drawn), the cytotoxicity at 10 µM rises from -68.5% to 8.95%.

Compared with `CC1=N[C@@]2(CC[C@@H]3CN(S(=O)(=O)CC(C)C)C[C@@H]32)C(=O)N1C`, `CCC1=N[C@@]2(CC[C@@H]3CN(C(=O)NCc4cccc(F)c4)C[C@@H]32)C(=O)N1` is higher in cytotoxicity at 10 µM: -84.6% for the first, -69.4% for the second.

First: Cn1nc(Cn2ccnc2)c2c1CN(C(=O)c1ccc[nH]1)C2
Second: CN(C)Cc1noc2c1CN(C(=O)c1ccncc1)CC2
The cytotoxicity at 10 µM of the first is lower: -62.7% for the first, -1.28% for the second.

Compared with `COCCCn1c(CN2CCSCC2)cnc1S(=O)(=O)C1CCCC1`, `CCc1nc(CN2CCN(C(=O)C3CCCCC3)CC2)cs1` is higher in cytotoxicity at 10 µM: -3.89% for the first, 3.64% for the second.

Going from `COCCCC1(C(=O)O)CCCN(C(=O)c2ccc(Cl)cc2F)C1` (stereo not drawn) to `CCS(=O)(=O)N1CCC2(CCCN(Cc3ccc(F)c(F)c3)C2=O)C1` (stereo not drawn), the cytotoxicity at 10 µM rises from -0.37% to 17.6%.

Compared with `Cc1ccccc1OC1(C(=O)O)CCN(C(=O)CCc2ccco2)CC1`, `O=C(Cc1ccccc1F)N1C[C@@H]2COC[C@]2(COc2cccnc2)C1` is higher in cytotoxicity at 10 µM: 1.5% for the first, 9.29% for the second.

Compared with `CSCCC(=O)NCc1cc2n(n1)CCCN(C1CCCCC1)C2`, `c1ncn(CC2CCCCN2Cc2csc(C3CCCC3)n2)n1` (stereo not drawn) is lower in cytotoxicity at 10 µM: 19.9% for the first, -6.44% for the second.

Going from `CCN(CC)CCN(C)Cc1cn(C)nc1-c1ccc2c(c1)OCCO2` to `O=C(Cc1cccc(F)c1)NCCNCc1ccc2c(c1)CCO2`, the cytotoxicity at 10 µM falls from 2.95% to -12.5%.

First: Cc1ccc([C@@H]2CN(C(=O)c3ccccc3C)C[C@H]2N(C)C)cc1
Second: Cc1ccc(N(Cc2ccco2)C(=O)Cc2cc(=O)n(C)[nH]2)cc1
The cytotoxicity at 10 µM of the first is higher: -8.29% for the first, -152% for the second.

Going from `CCOC(=O)c1coc(N2CCC(C(C)N3CCCC3)CC2)n1` (stereo not drawn) to `Cc1cccc(CN2CCS(=O)(=O)[C@@H]3CCN(S(C)(=O)=O)CC[C@@H]32)n1`, the cytotoxicity at 10 µM falls from -1.89% to -3.34%.

Going from `COc1ncc(CN2CCC3(CCNC(=O)CC3)CC2)cn1` to `c1cc(CN2CCOCC3(CCN(CC4CCOCC4)CC3)C2)ccn1`, the cytotoxicity at 10 µM rises from -144% to -82.6%.

Going from `Cn1cc(CN2CC[C@@H]3[C@@H](CCC(=O)N3CC3CCNCC3)C2)cn1` to `O=c1ccc2c(n1Cc1cccnc1)CCN(C1CCOC1)CC2` (stereo not drawn), the cytotoxicity at 10 µM rises from 1.73% to 9.58%.

First: CN(Cc1nccn1C)C(=O)c1cccc(CCC(C)(C)O)c1
Second: COCCCNC(=O)CN(C)C(=O)c1ccc(-n2cccc2)cc1O
The cytotoxicity at 10 µM of the first is higher: 1.26% for the first, -13.5% for the second.

Compared with `NC(=O)NCC(=O)N1CCCC(c2nccn2Cc2ccncc2)C1` (stereo not drawn), `c1ccc(Cn2cc(CNC3CCc4ncnn4C3)cn2)cc1` (stereo not drawn) is lower in cytotoxicity at 10 µM: 5.07% for the first, -1.61% for the second.

First: Cc1nccn1CCN(C)c1nc(-c2ccc(Cl)cc2)nc2c1CNC2
Second: COc1ccc(CCN2CCCC(Cn3nc(C)nc3C)C2)cc1 (stereo not drawn)
The cytotoxicity at 10 µM of the first is lower: -29.5% for the first, -3.34% for the second.

First: Cc1ncsc1CCN(C)C(=O)CN1CCCCC1=O
Second: CCCSCC(=O)N1CCN(c2ccc(OC)cc2)CC1C (stereo not drawn)
The cytotoxicity at 10 µM of the first is higher: -14.8% for the first, -166% for the second.

Going from `CCN(C)C[C@@H]1CN(S(=O)(=O)c2ccc(OC)cc2)C[C@@H]1CO` to `COCCNC(=O)[C@@]12CCO[C@@H]1CCN(Cc1ccc(OC)cc1)C2`, the cytotoxicity at 10 µM falls from 14.8% to -77.8%.

Compared with `O=c1[nH]nc(CCCN2CCOCC2)n1-c1ccc(F)cc1F`, `CC(=O)N1CCO[C@@H]2CN(Cc3ccccc3F)C[C@@H]2C1` is lower in cytotoxicity at 10 µM: 4.54% for the first, -108% for the second.

First: Cc1nc2c(c(C)c1CC(=O)NCc1ccccc1F)c(=O)[nH]n2C
Second: N#Cc1ccc(C(=O)O)nc1C=Cc1cccc(Br)c1
The cytotoxicity at 10 µM of the first is lower: -5.52% for the first, 5.09% for the second.

First: COC[C@@]12CCC[C@@H]1CN(C(=O)Cc1ccccn1)C2
Second: Cc1noc([C@H]2C[C@@H]3CCN(c4nnc(C)s4)C[C@H]3O2)n1
The cytotoxicity at 10 µM of the first is lower: -96.7% for the first, 3.55% for the second.
